Test results published in ChEMBL document CHEMBL4513216, “Probing the Open Global Health Chemical Diversity Library for Multistage-Active Starting Points for Next-Generation Antimalarials” (ACS Infect Dis, 2020).

Assay: Toxicity liver stage against HepG2, at 10uM
Assay type: cell-based
Set-up: test concentration 10 uM, cell line HepG2-A16-CD81EGFP
Details: human, HepG2-A16-CD81EGFP cells; read-out: INHIBITION
Outline: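 Uninfected HepG2-A16-CD81EGFP cells, 3 × 10^3 per well, 1536-well, plated on prespotted compound at 10 μM final, parasite-free screening media added to match infected plates; puromycin 10 μM positive, DMSO 0.5% negative; run in parallel with 48 h PbLuc assay at 37 °C, 5% CO2; viability by CellTiter-Glo luminescence, normalized to controls.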

| SMILES | cytotoxicity at 10 µM [%] |
| --- | --- |
| NC(=O)C1CCN(C(=O)CCn2c(C(F)(F)F)cc3cccnc32)CC1 | -23.7 |
| O=C1CN(Cc2nnc(-c3ccccc3Br)o2)CCN1 | 9.35 |
| O=C(NC1CC1)NC(c1cc(F)ccc1F)C1CC1 (configuration not stated) | -12.8 |
| Cc1cccc(C2CCCCCN2C(=O)c2cn(CC(N)=O)nn2)c1 (configuration not stated) | 1.51 |
| O=C(c1ccno1)N1CC[C@@H]2O[C@@H](COCCN3CCCC3)CC[C@@H]21 | 0.925 |
| Cc1ccc(C(C)(O)CNC(=O)NCCc2ccc3c(c2)CCO3)o1 (configuration not stated) | -4.53 |
| CC(C)n1ccnc1C1CCCN(c2cc(C(=O)NC3CC3)ccn2)C1 (configuration not stated) | -0.352 |
| Cc1[nH]nc2ncc(C(=O)N3CCN(C(C)(C)C)CC3)cc12 | -4.36 |
| COc1cc(NC(=O)N(C)C(C2CC2)C2CC2)ncn1 | -6.69 |
| CCOCc1cnc2n1CCN(Cc1nc(C)cs1)C2C (configuration not stated) | 10.2 |
| Cc1cc(C(=O)N2CCCN(c3nccs3)CC2)c(C)n1C(C)C | 9.48 |
| COCC(=O)N(Cc1cccnc1)CC1CCN(C2CCCC2)CC1 | 1.49 |
| CN(C)S(=O)(=O)N1C[C@H]2CCC[C@@]2(COc2cccnc2)C1 | 11.8 |
| Cc1noc(C)c1CN1CCCC2(CCN(C(=O)NC3CC3)C2)C1 (configuration not stated) | 7.25 |
| CN1CC(Nc2nc3c(cnn3-c3ccccc3)c(=O)[nH]2)CCC1=O (configuration not stated) | -2.75 |
| CCCC(=O)NCC1CCCN(Cc2cc(C)c(C)o2)C1 (configuration not stated) | 8.82 |
| COc1ccc(Cl)cc1CS(=O)(=O)Cc1noc(C)n1 | 2.32 |
| CCn1ncc2c1CCCC2NCc1csc(COC)n1 (configuration not stated) | 1.17 |
| O=C1CSC(C(F)(F)F)c2c(O)nn(C3CCCCC3)c2N1 (configuration not stated) | -45.7 |
| Cc1cccc(C(=O)NCc2ccc(OCCN(C)C)cc2)c1C | 1.52 |
| C1CC(CN2CCCCC2C2OCCO2)C1 (configuration not stated) | -12.8 |
| Cc1nccc(-c2ccccc2)c1C(=O)N1CCC2(CN(C)C(=O)O2)C1 (configuration not stated) | 4.77 |
| O=C(CN1CCCC1Cn1cncn1)NCCOc1cccc(F)c1 (configuration not stated) | -3.24 |

| SMILES | cytotoxicity at 10 µM [%] |
| --- | --- |
| CC(C)(N)c1cn(C2CCN(C(=O)CCC3CCCCC3)CC2)nn1 | -6.53 |
| CC(C)CC1CC(=O)Nc2c1cnn2Cc1ccco1 (configuration not stated) | -2.75 |
| O=C(CCc1cscn1)N1CCCC1c1noc(C2CC2)n1 (configuration not stated) | -10.9 |
| Cc1ncsc1C(=O)NCc1ccnc(N2CCN(C)CC2)c1 | -6.92 |
| Cc1cc(C(=O)N2CCCC(n3cncn3)C2)on1 (configuration not stated) | -22.5 |
| O=C(NCC1CCOC1)c1csc(-c2cccc(Cl)c2)n1 (configuration not stated) | -7.41 |
| O=C(CN1CCOC(Cn2cccn2)C1)NC(C1CC1)C1CC1 (configuration not stated) | -42.1 |
| Cc1ccc(OC2(C(=O)NC(C)Cc3ccsc3)CCNCC2)cc1 (configuration not stated) | -15.4 |
| CC1COCCN1C(=O)COc1cccc(Oc2ccccn2)c1 (configuration not stated) | -5.15 |
| CN(Cc1cccs1)C1CCC[C@@H]2CN(C(N)=O)C[C@H]12 (some centres not stated) | 18.6 |
| CN(C)CCN(C)C(=O)c1cnc2c(c1)nc(-c1ccccc1Cl)n2C | 9.3 |
| O=C(NCc1ccncc1)c1ccc(Cl)cc1F | 0.55 |
| CCc1nc(NS(=O)(=O)c2cccc(F)c2C)no1 | 5.18 |
| CN1CCN(CC2CC2)C(=O)c2cnc(N3CCOCC3)nc21 | -10.3 |
| COc1cc(C2CC(=O)Nc3c2c(=O)[nH]n3C2CCCC2)ccc1O (configuration not stated) | -1.37 |
| CN1CCc2cc(C(CNS(=O)(=O)c3cccs3)N3CCCC3)ccc21 (configuration not stated) | 2.66 |
| CC(=O)c1cccc(NC(=O)NCCc2nnc[nH]2)c1 | -39.1 |
| CCCS(=O)(=O)N1CCN(CC(F)(F)F)CC1 | -3.29 |
| O=C(CN1CCC(c2ccnn2CCO)CC1)NCC1CCCCC1 | -0.463 |
| CC1(c2[nH]ncc2C(N)=O)CCN(S(=O)(=O)c2ccccc2)CC1 | -1.29 |
| Cc1ccc(CNCc2nnc3n2CCCC3C(F)(F)F)s1 (configuration not stated) | 20.7 |
| NC(=O)C1CCN(CC(=O)NCCn2cc(Cl)cn2)CC1 | -50 |
| CNC(=O)C1CN(C(=O)Cc2ccc(OC)cc2)Cc2cn(C)nc21 (configuration not stated) | 2.99 |

| SMILES | cytotoxicity at 10 µM [%] |
| --- | --- |
| CCOC(C(=O)N1CCn2c(C)nnc2C1)c1ccccc1 (configuration not stated) | 4.93 |
| O=C(NCCCn1ccnc1)C1COCC(=O)N1Cc1ccccc1 (configuration not stated) | 12.3 |
| COCc1noc(CC2CN(c3ncnc4sc(C)c(C)c34)CCO2)n1 (configuration not stated) | -0.649 |
| CC(Cn1ccnc1)NC(=O)N1CCN(Cc2ccco2)CC1 (configuration not stated) | -2.07 |
| O=C(NC1CCC(O)CC1)c1cnc2c(cnn2C2CCCC2)c1 (configuration not stated) | -3.79 |
| CC(C)C(NC(=O)NCc1cccnc1N(C)C)c1cccs1 (configuration not stated) | -1.86 |
| Cc1ncc2c(n1)CN(Cc1noc(C3CC3)n1)CC2 | -13.4 |
| CCc1nc(N2CCN(Cc3ncccc3C)CC2)c2cnn(C)c2n1 | -6.46 |
| COCC(=O)N1CCO[C@H]2[C@H](OCc3cccnc3)CC[C@@H]21 | -2.01 |
| COCC(=O)N1CCCC1c1ccc(C(=O)NCCN2CCCCC2)s1 (configuration not stated) | 4.26 |
| Cc1cc(C(C)NCCN2CCC(N(C)C)CC2)c(C)s1 (configuration not stated) | -0.85 |
| O=C1C(N2CCN(c3ccc(O)cc3)CC2)CCN1C1CCOCC1 (configuration not stated) | 12.6 |
| CCCS(=O)(=O)N1Cc2nccn2CC(CN2CCCC2)C1 (configuration not stated) | -131 |
| CCOCCCNC(=O)C1(C)CCC(=O)N1Cc1ccccc1F (configuration not stated) | -5.57 |
| O=S1(=O)NC[C@H]2CCN(Cc3ccccc3)CC[C@H]21 | -10.5 |
| CC(O)Cc1cn(CC2CCN(c3nccc4occc34)CC2)nn1 (configuration not stated) | -6.64 |
| Cc1cc(NCCc2nc(C)c[nH]2)nc(-c2ccccc2O)n1 | 1.5 |
| CC(C)N(C)S(=O)(=O)N(Cc1cccs1)CC1CCCO1 (configuration not stated) | -53.7 |
| CNC(=O)c1nc(Cn2ncc3ccccc3c2=O)no1 | 6.6 |
| Cc1ccc(NC2CCN(C(=O)CCNc3ncccn3)CC2)nn1 | -7.69 |
| CNc1cccc(C2CCN(C(C)=O)CC2)n1 | 7.49 |
| CN(C)c1ccc(-c2ccnc3c2ccn3C)nn1 | 10.9 |
| CCN(CC)C(CNC(=O)c1ccc(-n2cncn2)cc1)c1ccsc1 (configuration not stated) | -141 |

| SMILES | cytotoxicity at 10 µM [%] |
| --- | --- |
| Cc1nnc(CN2C[C@@H]3CC[C@H]2CN(C2Cc4ccccc4C2)C3)o1 | -1.06 |
| O=C(NCCSCc1ccc(Br)s1)C1CCCN(C(=O)c2cccs2)C1 (configuration not stated) | -1.79 |
| COc1c(C)cnc(CNC(=O)c2cc(C)nc3c2c(C)nn3C)c1C | -1.28 |
| Cc1cc(N2CCN(C(=O)C(C)n3ccnc3C(C)C)CC2)cc(C)n1 (configuration not stated) | -3.59 |
| CN(C1CCN(c2ccccn2)CC1)S(=O)(=O)c1ccccc1F | 14 |
| CC(C)(C)NC(=O)NCc1cnn2ccccc12 | -11.9 |
| O=S(=O)(C1CC1)N1CCO[C@H]2[C@@H](Oc3ncccc3F)CC[C@@H]21 | 1.67 |
| Cc1cccnc1[C@H](C)NC(=O)Cc1cc2c(cc1Cl)OCCO2 | -8.26 |
| Cn1ccnc1CNC(=O)c1cnc(C2CCNCC2)cn1 | -1.31 |
| CCn1cc(CNCC(c2ccc(Cl)cc2)n2cccn2)cn1 (configuration not stated) | 6.67 |
| Cn1cc(N2CCC(NC(=O)c3c(F)cccc3F)C2=O)cn1 (configuration not stated) | 2.5 |
| Cc1ccccc1C(C)CC(=O)N1CC[C@H](O)C1 (some centres not stated) | -49.7 |
| CC(C)c1cc(NC(=O)CNC2CCCN(c3cccnn3)C2)on1 (configuration not stated) | -1.79 |
| CN(C)CCN1CC[C@@H]2[C@@H]1CCN2C(=O)c1cccc(Cl)c1 | -84 |
| CN(C)C(=O)Cn1cc(C(=O)NCCc2ccc(C(F)(F)F)cc2)nn1 | -15.6 |
| COCc1cccc(NCc2cccnc2)c1 | 4.16 |
| O=C(CC1CCCO1)Nc1cccc(N2CCN(CC3CC3)CC2)c1 (configuration not stated) | -0.699 |
| c1nc2c(c(NCCCn3cncn3)n1)CCN(CC1CCOC1)CC2 (configuration not stated) | -10.6 |
| CCCS(=O)(=O)N1CCC2(CC1)CN(C(=O)N(C)C)c1ccccc12 | -108 |
| CC(C)c1ccc(OCC(=O)N(C)C)cc1 | -2.82 |
| COc1ccc(CC(=O)NCCn2nc3ccccn3c2=O)cc1 | -8.61 |
| COCCCn1cnnc1CNC(=O)c1[nH]c2c(C)cc(C)cc2c1C | 5.22 |
| O=C(Cc1ccccc1)NCCNC(=O)c1scnc1Cl | -1.55 |

| SMILES | cytotoxicity at 10 µM [%] |
| --- | --- |
| CCn1c(NCc2ccccn2)nc2c(C)nn(C)c2c1=O | 9.51 |
| CCCc1cnc(C)nc1N1CCC(Cc2ccc(CO)cc2)C1 (configuration not stated) | -2.36 |
| CCC(C(=O)NCc1nc(C)cc(C(F)(F)F)n1)n1cccn1 (configuration not stated) | -17.1 |
| COCCCN1CCC(CNc2nccc(-c3cnn(C)c3)n2)C1 (configuration not stated) | -147 |
| O=C1COc2c(cccc2C(=O)N2CCCC2Cn2cccn2)N1 (configuration not stated) | -4.47 |
| O=c1cc(C2CCNCC2)nc(CCc2ccccn2)[nH]1 | -0.226 |
| O=C(Nc1ccccc1)C1CCCN(C(=O)Cn2cncn2)C1 (configuration not stated) | 16.3 |
| Cc1cnn(C2CN(CC(=O)NCCc3cccs3)C2)c1 | -3.92 |
| CCCc1nc(C)cc(N2CCC3(CCC(=O)N(CCO)C3)CC2)n1 | -6.71 |
| N#CCCN(CC1CCCO1)C(=O)c1ccc2nonc2c1 (configuration not stated) | 1.35 |
| Cc1ccc(CN2CCS(=O)(=O)C(C)(C)C2)cc1C | 1.05 |
| CCc1csc(C2CCCN(C(=O)c3ncccn3)C2)n1 (configuration not stated) | -1.92 |
| CCCN(Cc1nccn1C)C(=O)c1cc(C(C)C)on1 | 4.24 |
| COc1cccc(CCN2C[C@H]3CCNCC[C@H]3S2(=O)=O)c1 | -8.35 |
| Cc1cccc(N(CCC(N)=O)CC(=O)Nc2ccccc2)c1 | -9.5 |
| O=C(c1sccc1C1CC1)N1CCN(c2ncccn2)CC1 | -6.87 |
| COc1ccccc1CCNC(=O)N1CCC(n2cncn2)CC1 | 0.428 |
| COCCn1ccnc1C1CCCN(C(=O)c2cccnc2SC)C1 (configuration not stated) | -14.2 |
| Cc1nc(N(C)C)ncc1C(=O)NCCCn1nccc1C1CC1 | 9.53 |
| CN(CC(=O)NCc1cccnc1N1CCCCC1)C(=O)c1cccs1 | -14.8 |
